Assay results published in ChEMBL document CHEMBL4689842, “EUbOPEN Chemogenomics Library wave 1” (2021).

Test system: HEK-293T
Assay: Multiplex assay against HEK293T;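 on Population Tubulin-Different-Phenotype (%): share of the cells with healthy nuclei that show this phenotype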
Format: toxicity, cell-based
Settings: human
Procedure, shortened: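 Live cells carried four stains from seeding: Hoechst33342, BioTracker Green Microtubule Cytoskeleton Dye, MitoTracker Red and Annexin V Alexa Fluor 680. They were imaged on a CQ1 microscope at 37°C and 5% CO2 after compound addition. Using CellPathfinder machine-learning gating, cells were split into Hoechst high-intensity objects or normal cells, normal cells into healthy, pyknosed or fragmented nuclei, and pyknosed cells into mitotic or apoptotic; tubulin, mitochondrial-mass and membrane-permeability phenotypes are per cents of healthy-nucleus cells.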

[1] = 12 h, 1 µM, compound concentration 1 uM, replicate 1
[2] = 12 h, 1 µM, compound concentration 1 uM, replicate 2
[3] = 12 h, 10 µM, compound concentration 10 uM, replicate 1
[4] = 12 h, 10 µM, compound concentration 10 uM, replicate 2
[5] = 24 h, 1 µM, compound concentration 1 uM, replicate 1
[6] = 24 h, 1 µM, compound concentration 1 uM, replicate 2
[7] = 24 h, 10 µM, compound concentration 10 uM, replicate 1
[8] = 24 h, 10 µM, compound concentration 10 uM, replicate 2
[9] = 48 h, 1 µM, compound concentration 1 uM, replicate 1
[10] = 48 h, 1 µM, compound concentration 1 uM, replicate 2
[11] = 48 h, 10 µM, compound concentration 10 uM, replicate 1
[12] = 48 h, 10 µM, compound concentration 10 uM, replicate 2

Cl.Oc1ccc2c3c1O[C@H]1c4[nH]c5c(c4C[C@@]4(O)[C@@H](C2)N(CC2CC2)CC[C@]314)C[C@@]1(O)[C@H]2Cc3ccc(O)c4c3[C@@]1(CCN2CC1CC1)[C@H]5O4
Population Apoptotic (%) [1]: 47%
Population Fragmented Nuclei (%) [1]: 8%
Population Healthy Nuclei (%) [1]: 45%
Population Hoechst High Intensity Objects (%) [1]: 13%
Population Membrane Permeable-Phenotype (%) [1]: 0%
Population Mitochondria Different-Phenotype (%) [1]: 74%
Population Mitotic Cells (%) [1]: 52%
Population Normal (%) [1]: 86%
Population Pyknosed Nuclei (%) [1]: 45%
Population Tubulin-Different-Phenotype (%) [1]: 46%
Total Cell Count [1]: 294
Population Apoptotic (%) [2]: 10%
Population Fragmented Nuclei (%) [2]: 4%
Population Healthy Nuclei (%) [2]: 38%
Population Hoechst High Intensity Objects (%) [2]: 5%
Population Membrane Permeable-Phenotype (%) [2]: 8%
Population Mitochondria Different-Phenotype (%) [2]: 10%
Population Mitotic Cells (%) [2]: 89%
Population Normal (%) [2]: 94%
Population Pyknosed Nuclei (%) [2]: 56%
Population Tubulin-Different-Phenotype (%) [2]: 12%
Total Cell Count [2]: 128
Population Apoptotic (%) [3]: 40%
Population Fragmented Nuclei (%) [3]: 7%
Population Healthy Nuclei (%) [3]: 49%
Population Hoechst High Intensity Objects (%) [3]: 12%
Population Membrane Permeable-Phenotype (%) [3]: 3%
Population Mitochondria Different-Phenotype (%) [3]: 79%
Population Mitotic Cells (%) [3]: 59%
Population Normal (%) [3]: 87%
Population Pyknosed Nuclei (%) [3]: 43%
Population Tubulin-Different-Phenotype (%) [3]: 33%
Total Cell Count [3]: 253
Population Apoptotic (%) [4]: 7%
Population Fragmented Nuclei (%) [4]: 5%
Population Healthy Nuclei (%) [4]: 45%
Population Hoechst High Intensity Objects (%) [4]: 2%
Population Membrane Permeable-Phenotype (%) [4]: 6%
Population Mitochondria Different-Phenotype (%) [4]: 27%
Population Mitotic Cells (%) [4]: 92%
Population Normal (%) [4]: 97%
Population Pyknosed Nuclei (%) [4]: 48%
Population Tubulin-Different-Phenotype (%) [4]: 22%
Total Cell Count [4]: 294
Population Apoptotic (%) [5]: 43%
Population Fragmented Nuclei (%) [5]: 11%
Population Healthy Nuclei (%) [5]: 38%
Population Hoechst High Intensity Objects (%) [5]: 12%
Population Membrane Permeable-Phenotype (%) [5]: 0%
Population Mitochondria Different-Phenotype (%) [5]: 61%
Population Mitotic Cells (%) [5]: 56%
Population Normal (%) [5]: 87%
Population Pyknosed Nuclei (%) [5]: 50%
Population Tubulin-Different-Phenotype (%) [5]: 37%
Total Cell Count [5]: 307
Population Apoptotic (%) [6]: 6%
Population Fragmented Nuclei (%) [6]: 7%
Population Healthy Nuclei (%) [6]: 53%
Population Hoechst High Intensity Objects (%) [6]: 4%
Population Membrane Permeable-Phenotype (%) [6]: 8%
Population Mitochondria Different-Phenotype (%) [6]: 13%
Population Mitotic Cells (%) [6]: 93%
Population Normal (%) [6]: 95%
Population Pyknosed Nuclei (%) [6]: 39%
Population Tubulin-Different-Phenotype (%) [6]: 26%
Total Cell Count [6]: 164
Population Apoptotic (%) [7]: 35%
Population Fragmented Nuclei (%) [7]: 9%
Population Healthy Nuclei (%) [7]: 58%
Population Hoechst High Intensity Objects (%) [7]: 7%
Population Membrane Permeable-Phenotype (%) [7]: 0%
Population Mitochondria Different-Phenotype (%) [7]: 54%
Population Mitotic Cells (%) [7]: 64%
Population Normal (%) [7]: 92%
Population Pyknosed Nuclei (%) [7]: 32%
Population Tubulin-Different-Phenotype (%) [7]: 30%
Total Cell Count [7]: 308
Population Apoptotic (%) [8]: 11%
Population Fragmented Nuclei (%) [8]: 4%
Population Healthy Nuclei (%) [8]: 73%
Population Hoechst High Intensity Objects (%) [8]: 3%
Population Membrane Permeable-Phenotype (%) [8]: 4%
Population Mitochondria Different-Phenotype (%) [8]: 17%
Population Mitotic Cells (%) [8]: 88%
Population Normal (%) [8]: 96%
Population Pyknosed Nuclei (%) [8]: 22%
Population Tubulin-Different-Phenotype (%) [8]: 23%
Total Cell Count [8]: 399
Population Apoptotic (%) [9]: 43%
Population Fragmented Nuclei (%) [9]: 15%
Population Healthy Nuclei (%) [9]: 44%
Population Hoechst High Intensity Objects (%) [9]: 12%
Population Membrane Permeable-Phenotype (%) [9]: 2%
Population Mitochondria Different-Phenotype (%) [9]: 29%
Population Mitotic Cells (%) [9]: 56%
Population Normal (%) [9]: 87%
Population Pyknosed Nuclei (%) [9]: 39%
Population Tubulin-Different-Phenotype (%) [9]: 31%
Total Cell Count [9]: 368
Population Apoptotic (%) [10]: 10%
Population Fragmented Nuclei (%) [10]: 6%
Population Healthy Nuclei (%) [10]: 77%
Population Hoechst High Intensity Objects (%) [10]: 3%
Population Membrane Permeable-Phenotype (%) [10]: 10%
Population Mitochondria Different-Phenotype (%) [10]: 7%
Population Mitotic Cells (%) [10]: 89%
Population Normal (%) [10]: 96%
Population Pyknosed Nuclei (%) [10]: 15%
Population Tubulin-Different-Phenotype (%) [10]: 23%
Total Cell Count [10]: 260
Population Apoptotic (%) [11]: 29%
Population Fragmented Nuclei (%) [11]: 10%
Population Healthy Nuclei (%) [11]: 69%
Population Hoechst High Intensity Objects (%) [11]: 9%
Population Membrane Permeable-Phenotype (%) [11]: 2%
Population Mitochondria Different-Phenotype (%) [11]: 23%
Population Mitotic Cells (%) [11]: 70%
Population Normal (%) [11]: 90%
Population Pyknosed Nuclei (%) [11]: 19%
Population Tubulin-Different-Phenotype (%) [11]: 21%
Total Cell Count [11]: 462
Population Apoptotic (%) [12]: 14%
Population Fragmented Nuclei (%) [12]: 5%
Population Healthy Nuclei (%) [12]: 83%
Population Hoechst High Intensity Objects (%) [12]: 2%
Population Membrane Permeable-Phenotype (%) [12]: 3%
Population Mitochondria Different-Phenotype (%) [12]: 5%
Population Mitotic Cells (%) [12]: 85%
Population Normal (%) [12]: 97%
Population Pyknosed Nuclei (%) [12]: 10%
Population Tubulin-Different-Phenotype (%) [12]: 16%
Total Cell Count [12]: 731
